IC50, Ratio and MIC data for 14 compounds are collected here from ChEMBL document CHEMBL2417451, “Synthesis, antimicrobial and cytotoxic activities of some novel thiazole clubbed 1,3,4-oxadiazoles” (Eur J Med Chem, 2013).

One test has as its system HeLa. Nature of the test: Cytotoxicity against human HeLa cells after 24 hrs by MTT assay. It is filed as cell-based. In outline:
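HeLa cells were grown in MEM with 10% FBS, 1% glutamine and gentamicin under humidified 5% CO2. 1.0 × 10^4 cells were exposed to 1–100 μM compound (0.1% DMSO in medium) for 24 h at 37 °C. MTT at 1 mg/mL was added for 5 h at 37 °C, formazan was dissolved in DMSO, and A540 was read. Run in triplicate; IC50 reported.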
For orientation: Tetrazolium dyes change colour on reduction, which living cells bring about.

Test [1] has as its system Aspergillus niger. Put plainly: Ratio of ketoconazole MIC to compound MIC for Aspergillus niger MTCC 282. It is filed as functional.
The test system of test [2] is Candida albicans. Nature of the test: Ratio of ketoconazole MIC to compound MIC for Candida albicans MTCC 227. It is filed as functional.
The next test deals with Aspergillus clavatus. Nature of the test: Antifungal activity against Aspergillus clavatus MTCC 1323 by conventional broth microdilution method. It is filed as functional. In a few lines:
(§1)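 Tube broth microdilution. Compounds were diluted in DMSO from a 2000 μg/mL stock. The primary screen used 500, 250 and 200 μg/mL, and actives were retested at 100, 62.5, 50 and 25 μg/mL. Tubes were incubated overnight. MIC was the lowest concentration with no visible growth (at least 99% inhibition). Clear tubes were subcultured overnight at 37 °C.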
For orientation: In broth dilution the organism is exposed to a series of concentrations in liquid medium.

Test [3] deals with Aspergillus niger. Nature of the test: Antifungal activity against Aspergillus niger MTCC 282 by conventional broth microdilution method. It is filed as functional. In outline: as §1
The subject of test [4] is Candida albicans. Put plainly: Antifungal activity against Candida albicans MTCC 227 by conventional broth microdilution method. It is filed as functional. In outline:
as §1

The test system of test [5] is Pseudomonas aeruginosa. Nature of the test: Antibacterial activity against Pseudomonas aeruginosa MTCC 1688 by conventional broth microdilution method. It is filed as functional. In a few lines: as §1
In test [6] the test system is Escherichia coli. Nature of the test: Antibacterial activity against Escherichia coli MTCC 443 by conventional broth microdilution method. It is filed as functional. In a few lines:
as §1

Test [7] relates to Streptococcus pyogenes. Nature of the test: Antibacterial activity against Streptococcus pyogenes MTCC 442 by conventional broth microdilution method. Type of test: functional. In a few lines:
as §1

Test [8] has as its system Staphylococcus aureus. Nature of the test: Antibacterial activity against Staphylococcus aureus MTCC 96 by conventional broth microdilution method. It is filed as functional. In a few lines:
as §1

For test [9], the system named is Pseudomonas aeruginosa. Put plainly: Ratio of chloramphenicol MIC to compound MIC for Pseudomonas aeruginosa MTCC 1688. Type of test: functional.
The subject of test [10] is Escherichia coli. Nature of the test: Ratio of chloramphenicol MIC to compound MIC for Escherichia coli MTCC 443. It is filed as functional.
In test [11] the test system is Streptococcus pyogenes. Nature of the test: Ratio of chloramphenicol MIC to compound MIC for Streptococcus pyogenes MTCC 442. Type of test: functional.
In test [12] the test system is Staphylococcus aureus. Put plainly: Ratio of chloramphenicol MIC to compound MIC for Staphylococcus aureus MTCC 96. Type of test: functional.

Converted amounts (≈) assume the structure as drawn.

Broadly, the IC50 is the concentration that inhibits the measured activity by half. High values mean a need for much substance, low ones inhibition by little substance. What is called MIC is the least concentration at which growth counts as inhibited. Lower therefore signals a more susceptible organism. On to `COc1ccc(NCn2nc(-c3sc(NC(C)=O)nc3C)oc2=S)cc1`, for which the IC50 in the test with HeLa is 98.6 µM. The Ratio with Aspergillus niger [1] and in the test with Candida albicans [2] was 2 each time. For the same compound, the MIC in the test with Aspergillus clavatus is 62.5 µg/mL (≈ 160 µM); in the test on Aspergillus niger [3] it was 25 µg/mL (≈ 63.9 µM); against Candida albicans [4], 25 µg/mL (≈ 63.9 µM); against Pseudomonas aeruginosa [5] it was 500 µg/mL (≈ 1280 µM); in the test on Escherichia coli [6], 500 µg/mL (≈ 1280 µM); in the test on Streptococcus pyogenes [7], greater than 1000 µg/mL. Inhibition of growth against Staphylococcus aureus [8] (MIC) required 500 µg/mL (≈ 1280 µM).

Regarding `CC(=O)Nc1nc(C)c(-c2nn(CNc3ccccc3[N+](=O)[O-])c(=S)o2)s1`, the MIC in the test on Aspergillus clavatus is 500 µg/mL (≈ 1230 µM); in the test on Aspergillus niger [3], 500 µg/mL (≈ 1230 µM); with Candida albicans [4], 250 µg/mL (≈ 615 µM); with Pseudomonas aeruginosa [5], 250 µg/mL (≈ 615 µM); with Escherichia coli [6] it was 500 µg/mL (≈ 1230 µM); against Streptococcus pyogenes [7], 250 µg/mL (≈ 615 µM). The MIC against Staphylococcus aureus [8] worked out at 100 µg/mL (≈ 246 µM).

In the case of `CC(=O)Nc1nc(C)c(-c2nn(CNc3cccc([N+](=O)[O-])c3)c(=S)o2)s1`, the IC50 in the test with HeLa was greater than 100 µM. Further, the minimum inhibitory concentration (MIC) was found to be 250 µg/mL (≈ 615 µM) against Aspergillus clavatus; 100 µg/mL (≈ 246 µM) against Aspergillus niger [3]; 500 µg/mL (≈ 1230 µM) against Candida albicans [4]; 50 µg/mL (≈ 123 µM) against Pseudomonas aeruginosa [5]; 50 µg/mL (≈ 123 µM) against Escherichia coli [6]; 100 µg/mL (≈ 246 µM) against Streptococcus pyogenes [7]. Besides, the lowest concentration to inhibit growth with Staphylococcus aureus [8] (MIC) was 50 µg/mL (≈ 123 µM).

As for `CC(=O)Nc1nc(C)c(-c2nn(CNc3ccc([N+](=O)[O-])cc3)c(=S)o2)s1`, the Ratio turned out to be 4 in the test on Pseudomonas aeruginosa [9], 4 in the test with Escherichia coli [10], 2 in the test on Streptococcus pyogenes [11] and 2 with Staphylococcus aureus [12]. This compound gave an IC50 in the test with HeLa of 96.5 µM. Further, the MIC was found to be 100 µg/mL (≈ 246 µM) against Aspergillus clavatus; 250 µg/mL (≈ 615 µM) with Aspergillus niger [3]; 500 µg/mL (≈ 1230 µM) in the test on Candida albicans [4]; 12.5 µg/mL (≈ 30.8 µM) in the test on Pseudomonas aeruginosa [5]; 12.5 µg/mL (≈ 30.8 µM) in the test on Escherichia coli [6]; 25 µg/mL (≈ 61.5 µM) with Streptococcus pyogenes [7]. In the test with Staphylococcus aureus [8], this compound had an MIC of 25 µg/mL (≈ 61.5 µM).

With `CC(=O)Nc1nc(C)c(-c2nn(CNc3ccccc3C)c(=S)o2)s1`, the MIC amounted to 250 µg/mL (≈ 666 µM) with Aspergillus clavatus; 500 µg/mL (≈ 1330 µM) against Aspergillus niger [3]; 500 µg/mL (≈ 1330 µM) against Candida albicans [4]; 100 µg/mL (≈ 266 µM) in the test with Pseudomonas aeruginosa [5]; 250 µg/mL (≈ 666 µM) in the test on Escherichia coli [6]; 250 µg/mL (≈ 666 µM) against Streptococcus pyogenes [7]. This compound gave an MIC against Staphylococcus aureus [8] of 500 µg/mL (≈ 1330 µM).

As for `CC(=O)Nc1nc(C)c(-c2nn(CNc3cccc(C)c3)c(=S)o2)s1`, the MIC against Aspergillus clavatus is 500 µg/mL (≈ 1330 µM); with Aspergillus niger [3] it was 500 µg/mL (≈ 1330 µM); in the test on Candida albicans [4], 500 µg/mL (≈ 1330 µM); against Pseudomonas aeruginosa [5] it was 500 µg/mL (≈ 1330 µM); with Escherichia coli [6], 250 µg/mL (≈ 666 µM); in the test on Streptococcus pyogenes [7] it was 500 µg/mL (≈ 1330 µM). The compound further had an MIC with Staphylococcus aureus [8] of 500 µg/mL (≈ 1330 µM).

For `CC(=O)Nc1nc(C)c(-c2nn(CNc3ccc(C)cc3)c(=S)o2)s1`, the MIC against Aspergillus clavatus is 250 µg/mL (≈ 666 µM); against Aspergillus niger [3], 250 µg/mL (≈ 666 µM); in the test with Candida albicans [4] it was 500 µg/mL (≈ 1330 µM); against Pseudomonas aeruginosa [5], greater than 1000 µg/mL; against Escherichia coli [6], 500 µg/mL (≈ 1330 µM); with Streptococcus pyogenes [7], greater than 1000 µg/mL. In the test with Staphylococcus aureus [8], this compound returned a minimal inhibitory concentration (MIC) of 500 µg/mL (≈ 1330 µM).

With `CC(=O)Nc1nc(C)c(-c2nn(CNc3ccccc3F)c(=S)o2)s1`, the MIC in the test with Aspergillus clavatus is 500 µg/mL (≈ 1320 µM); against Aspergillus niger [3], greater than 1000 µg/mL; against Candida albicans [4], 500 µg/mL (≈ 1320 µM); in the test with Pseudomonas aeruginosa [5], 500 µg/mL (≈ 1320 µM); in the test on Escherichia coli [6], 250 µg/mL (≈ 659 µM); against Streptococcus pyogenes [7], 100 µg/mL (≈ 264 µM). The compound further came in with an MIC against Staphylococcus aureus [8] of 250 µg/mL (≈ 659 µM).

Turning to `CC(=O)Nc1nc(C)c(-c2nn(CNc3cccc(F)c3)c(=S)o2)s1`, the 50% inhibitory concentration (IC50) in the test on HeLa was greater than 100 µM. Besides, the MIC is greater than 1000 µg/mL in the test with Aspergillus clavatus; 500 µg/mL (≈ 1320 µM) with Aspergillus niger [3]; 500 µg/mL (≈ 1320 µM) in the test on Candida albicans [4]; 50 µg/mL (≈ 132 µM) against Pseudomonas aeruginosa [5]; 50 µg/mL (≈ 132 µM) with Escherichia coli [6]; 100 µg/mL (≈ 264 µM) in the test with Streptococcus pyogenes [7]. The MIC in the test on Staphylococcus aureus [8] is 50 µg/mL (≈ 132 µM).

In the case of `CC(=O)Nc1nc(C)c(-c2nn(CNc3ccc(F)cc3)c(=S)o2)s1`, the Ratio was 4 in the test on Pseudomonas aeruginosa [9], 4 in the test with Escherichia coli [10], 2 in the test on Streptococcus pyogenes [11] and 4 in the test on Staphylococcus aureus [12]. This compound showed an IC50 in the test with HeLa greater than 100 µM. Moreover, the MIC is greater than 1000 µg/mL in the test on Aspergillus clavatus; 500 µg/mL (≈ 1320 µM) against Aspergillus niger [3]; 500 µg/mL (≈ 1320 µM) in the test with Candida albicans [4]; 12.5 µg/mL (≈ 32.9 µM) in the test with Pseudomonas aeruginosa [5]; 12.5 µg/mL (≈ 32.9 µM) with Escherichia coli [6]; 25 µg/mL (≈ 65.9 µM) in the test with Streptococcus pyogenes [7]. For the same compound, the MIC against Staphylococcus aureus [8] was 12.5 µg/mL (≈ 32.9 µM).

Take `COc1ccccc1NCn1nc(-c2sc(NC(C)=O)nc2C)oc1=S`: the MIC with Aspergillus clavatus was 250 µg/mL (≈ 639 µM); against Aspergillus niger [3], 250 µg/mL (≈ 639 µM); in the test with Candida albicans [4] it was 500 µg/mL (≈ 1280 µM); with Pseudomonas aeruginosa [5] it was 250 µg/mL (≈ 639 µM); in the test on Escherichia coli [6], 500 µg/mL (≈ 1280 µM); against Streptococcus pyogenes [7] it was greater than 1000 µg/mL. In addition, inhibition of growth against Staphylococcus aureus [8] (MIC) required 500 µg/mL (≈ 1280 µM).

As to `COc1cccc(NCn2nc(-c3sc(NC(C)=O)nc3C)oc2=S)c1`, the MIC in the test on Aspergillus clavatus came to 500 µg/mL (≈ 1280 µM); in the test on Aspergillus niger [3], 100 µg/mL (≈ 255 µM); against Candida albicans [4], 250 µg/mL (≈ 639 µM); in the test with Pseudomonas aeruginosa [5], 500 µg/mL (≈ 1280 µM); against Escherichia coli [6], 500 µg/mL (≈ 1280 µM); in the test with Streptococcus pyogenes [7] it was 500 µg/mL (≈ 1280 µM). In addition, in the test on Staphylococcus aureus [8], the minimum inhibitory concentration (MIC) was greater than 1000 µg/mL.

On to `O=C(N[C@H](CO)[C@H](O)c1ccc([N+](=O)[O-])cc1)C(Cl)Cl` [CHLORAMPHENICOL], for which the MIC in the test with Pseudomonas aeruginosa [5], in the test on Escherichia coli [6], in the test with Streptococcus pyogenes [7] and against Staphylococcus aureus [8] was 50 µg/mL (≈ 155 µM) in each case.

For `CC(=O)N1CCN(c2ccc(OCC3COC(Cn4ccnc4)(c4ccc(Cl)cc4Cl)O3)cc2)CC1` (stereo unspecified) [KETOCONAZOLE], the MIC against Aspergillus clavatus, in the test on Aspergillus niger [3] and against Candida albicans [4] was 50 µg/mL (≈ 94.1 µM) throughout.
